Test results from PMC6859084 (Drug Design, Development and Therapy, 2019).
Read-outs that look alike come from different tables or passages of the source.

Assays:
[1] = previously reported; cited from earlier work
[2] = Pharmacokinetics after single oral dose of FDC or loose combination; assay type: in vivo, human; conditions: FDC to loose combination
In short: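 Healthy subjects, randomized open-label two-period crossover with 14-day washout, fasted overnight, single oral dose with 200 mL water. Heparinized blood drawn pre-dose to 72 h, centrifuged 1,800 rpm 8 min at 4°C, plasma mixed 1:1 with 5% formic acid, stored −70°C. LC-MS/MS (C18, positive ESI, MRM), validated 0.5–200 ng/mL. Non-compartmental parameters; log-transformed GMR from linear mixed-effects model.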

[3] = system: LDL-C; conditions: cited from earlier work

Row | SMILES | half-life [1] [h] | AUClast Geometric Mean Ratio (90% CI) [2] | Cmax Geometric Mean Ratio (90% CI) [2] | LDL-C reduction ([3]; first week after rosuvastatin administration) [%] | LDL-C reduction ([3]; second week after rosuvastatin administration) [%]
1 | N[C@@H](CC(=O)N1CCc2c(nc(C(F)(F)F)nc2C(F)(F)F)C1)CN1CC(F)(F)CCC1=O [Gemigliptin] | 17 | 1.02 (0.96–1.09) | 1.08 (0.99–1.18) |  | 
2 | CC(C)c1nc(N(C)S(C)(=O)=O)nc(-c2ccc(F)cc2)c1/C=C/[C@@H](O)C[C@@H](O)CC(=O)O [Rosuvastatin] |  | 1.02 (0.95–1.09) | 1.09 (0.96–1.22) | 64 | 90
